Only some compounds are listed: those with a hit (about 2.9% of all), similar ones and a draw of the others.
NALP1 yeast inh: NALP1 inhibition; AID 2071; S. cerevisiae NALP1/ASC/caspase-1 growth, X-gal OD620, 72 h; 0.61% of 280,000 active; inhibition, % at 10 µM; in the data active means inhibition mostly above about 24%, no sharp cut-off; inactive means mostly below about 32%
SUMO Mot1 rescue: inhibitors of SUMOylation pathway: yeast Mot1-301 growth rescue; 1% of 320,000 active; growth rescue, % at 18.8 µM; S. cerevisiae Mot1-301 growth rescue, ATP luminescence, 38.5C; percent above DMSO median, 100 means doubled;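 active means every valid replicate shows activation above 250% relative to neutral control wells; inactive means the rest, any valid replicate at or below 250%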;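 further: OY570 slx delta 5 strain wells were the positive control but not used for scaling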
PolyA inh: inhibitors of polyadenylation in S. cerevisiae; 0.02% of 300,000 active; activity score, % at 12 µM; S. cerevisiae SKY197-pL101 polyadenylation reporter, beta-gal luminescence; efflux-impaired pdr1/pdr3 knockout yeast; score 100 = 6 SD above DMSO;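 active means lowest replicate activity score at least 50, where 100 means six control SD above control mean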;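 further: yeast exposed to compound for 9 h at 30 °C; higher score means more reporter readthrough which indicates perturbed polyadenylation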
NLRP3 yeast inh: NALP3 inhibition in yeast | Yeast reconstituted NLRP3/ASC/caspase-1, beta-gal luminescence, 24 h | 0.39% of 330,000 active | AID 2825 | inhibition, % at 10 µM;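 active means inhibition of 50% or more; inactive means inhibition below 50%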;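 further: plate controls were induced DMSO wells for no effect and uninduced yeast grown without galactose for full effect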
IMP-1 inh: blocks Pseudomonas aeruginosa IMP-1 metallo-beta-lactamase; purified IMP-1, nitrocefin hydrolysis, epi-absorbance fluorescence; inhibition, % at 5.6 µM; 0.45% of 290,000 active;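 active means inhibition above the mean plus 3 SD of all compounds in the same screening run, cut at about 4.5% in these data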;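 further: 0% = IMP-1 with DMSO and 100% = DMSO wells lacking enzyme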
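Test system: recombinant IMP-1 enzyme, purified / Medium: HEPES buffer pH 7.1 with ZnSO4 and Brij 35 / Doses: single dose, 5.6 µM / Times: 25 °C, 15 min preincubation, 25 min reaction / Detection: Epi-absorbance via hydrolysed-nitrocefin quenching of white-plate fluorescence, 480/530 nm, EDTA stop / Evaluation: percent inhibition from optical density relative to buffer-blank wells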
VIM-2 inh: blocks Pseudomonas aeruginosa VIM-2 metallo-beta-lactamase. purified VIM-2, nitrocefin hydrolysis, epi-absorbance fluorescence. inhibition, % at 5.6 µM. 0.89% of 290,000 active;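 active means inhibition above the mean of all tested compounds plus 3 SD, cutoff set per screening run, cut at about 7.5% in these data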;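 further: red hydrolysis product quenches plate fluorescence so inhibitors raise well fluorescence; 0% = enzyme with DMSO and 100% = DMSO without enzyme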
Yeast Mot1 SUMO: SUMO pathway inhibitors in yeast Mot1-301 growth | 2,300 tested, under 10 active | growth activity, percent, % at 42 µM | S. cerevisiae Mot1-301 galactose growth, ATP luminescence, 24 h; -100 = growth of slx-deleted rescue strain | shares compounds with SUMO Mot1 rescue;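 active means Signal drops as the depositor expects, and the fitted half-maximal dose is no more than ten times the top valid tested dose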;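 further: more negative values mean stronger growth rescue toward the control strain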
The depositor's hits bear a star; . = no result given; + = active, no number; ! = a repeat was not active; [ ] = another dose, or the depositor's remark.

SMILES	NALP1 yeast inh	SUMO Mot1 rescue	PolyA inh	NLRP3 yeast inh	IMP-1 inh	VIM-2 inh	Yeast Mot1 SUMO
Cc1cc(C)n2c(SCC(C)C)nnc2n1	-12	770*	10	23	-2	0	-1
O=c1[nH]cnc2cc(Cl)ccc12	6	+	9	7	0	-1	0[21 µM]
Cn1c(C(=O)N2CCCC2)cc2c(=O)n(C)c3ccccc3c21	13	.	.	.	-3	5	.
CC1CCN(CCCOc2ccc(Cl)cc2Br)CC1	-1	.	-28	12	-2	-2	.
CC(C)(C)C(=O)/C(=C/c1ccc(Cl)cc1)n1cncn1	10	431	-30	25	-4	-1	.
CCOC1(OCC)C(c2ccc(N)cc2)C(C#N)(C#N)C1(OCC)OCC (stereo unspecified)	4	3	-3	-6	-1	-1	.
Nc1cccc2c1C(=O)N(c1ccccc1)C2=O	.	668*	24	-15	.	.	0
CCCc1nnc(NC(=O)c2cn(CC)c3cc(N4CCN(C)CC4)c(F)cc3c2=O)s1	15	644*	5	8	-1	-1	0[21 µM]
CCOC(=O)C1CCN(CC(O)COCc2ccccc2)CC1 (stereo unspecified)	16	554*	14	-2	1	0	0
Cn1c(=O)c(C(=O)NCCO)c(O)c2ccccc21	-14	236	2	14	-6	5	.
COc1ccc(NC2CCCN(C(=O)c3csc(C)n3)C2)cc1 (stereo unspecified)	18	774*	-24	7	0	3	2
CCOc1ccc(NS(=O)(=O)c2cc(C(=O)N3CCN(c4ccccc4O)CC3)ccc2Cl)cc1	.	.	.	18	.	.	.
CCc1cc(=O)oc2cc(OC(C)C(=O)NCC3CCC(C(=O)O)CC3)c(Cl)cc12 (stereo unspecified)	10	6	-5	2	-2	-1	.
O=C(NCc1cccnc1)C1CCN(S(=O)(=O)c2cccnc2)CC1	56	+	-4	13	-4	-6	-1
N#C[C@H]1C2OC2c2ccccc2N1C(=O)c1ccccc1 (stereo partly specified)	.	-1	-6	17	.	.	.
Cc1sc(NC(=O)c2ccco2)c(C(c2ccc(F)cc2)N2CCN(C)CC2)c1C (stereo unspecified)	3	405*	4	-1	2	-1	-1
Cc1c(C)[n+](=O)c2c(n1[O-])C(Br)CCC2Br (stereo unspecified)	18	-6	0	-2	-5	-2	.
CN(C)c1cccc(C(=O)NNC(=O)C23CC4CC(CC(C4)C2)C3)c1	.	-4	.	3	.	.	.
O=C(COc1ccccc1Cl)c1ccc[nH]1	15	788*	-1	-4	-3	-2	1
O=C(CCn1cnnn1)Nc1ccc(Cl)cc1Cl	-2	721*	29	-5	0	-2	1
COCCNC(=O)C1CC(c2ccccc2C(F)(F)F)=NO1 (stereo unspecified)	.	-22	12	18	.	.	.
Cc1c(NC(C)c2cc(Cl)ccc2O)c(=O)n(-c2ccccc2)n1C (stereo unspecified)	-4	455*	1	-2	-3	-1	1
CCc1ccccc1NC(=O)CC(NCc1ccccc1)C(=O)O (stereo unspecified)	2	5	-1	2	-3	-3	.
O=S(=O)(Cc1ccc(Cl)cc1)NCc1ccc2c(c1)OCO2	19	-11	6	25	0	-1	.
CCOC(=O)CSc1nnc(-c2cc(OC)c(OC)c(OC)c2)o1	1	221	-11	10	0	-1	.
SMILES	NALP1 yeast inh	SUMO Mot1 rescue	PolyA inh	NLRP3 yeast inh	IMP-1 inh	VIM-2 inh	Yeast Mot1 SUMO
N#C/C(=C\c1cn(-c2ccccc2)nc1-c1cccnc1)c1nnc2n1CCCCC2	0	397*	0	18	-3	2	0
Cc1c(NC(=O)C(C)Sc2nnc(-c3ccccc3)o2)c(=O)n(-c2ccccc2)n1C (stereo unspecified)	4	373*	8	-2	3	0	0
CCN(CC)CCSc1nc2ccccc2n1Cc1ccccc1	26	19	30	24	-5	-2	.
COc1ccc(S(=O)(=O)n2ccc(-c3cnc(-c4ccccc4)s3)n2)cc1	24	30	-10	18	-1	1	.
CCOC(=O)c1ccc(NS(=O)(=O)c2cc3c4c(c2)CCN4C(=O)CC3)cc1	.	8	1	11	.	.	.
CC12CCC(=O)N1C(C(=O)Nc1ccc(F)cc1)CS2 (stereo unspecified)	10	-2	13	7	2	0	.
Nn1c(SCc2cc([N+](=O)[O-])cc3c2OCOC3)nnc1-c1ccccn1	7	531*	-11	3	0	-2	1
COC(=O)CCC(=O)OC1(C)C(=O)C=C2C=C(C3CC3)N(Cc3ccc4c(c3)OCO4)C=C2C1=O (stereo unspecified)	.	881*	16	7	.	.	0
COC(=O)c1cccc(NC(=O)CN(c2ccc3c(c2)OCO3)S(C)(=O)=O)c1C	.	+	18	17	-3	-2	1
CCOC(=O)c1c(C)[nH]c(C(=O)COC(=O)c2ccncc2)c1C	2	+	24	20	-1	-2	0
O=C1c2ccccc2-c2n[nH]c(=O)c3ccc(N4CCCCC4)c1c23	-2	-15	-1	25	-2	7	.
COc1ccccc1C(=O)Nc1ccc(S(=O)(=O)N2CCN(C)CC2)cc1	.	312	7	11	.	.	.
N#Cc1ccc(C23CC4(C2)[C@H](CN(Cc2ccc(C(F)(F)F)cc2)[C@@H]4c2ccccc2)C3c2ccc(C(F)(F)F)cc2)cc1 (stereo partly specified)	.	427*	6	18	.	.	0
O=C1Nc2ccccc2C1C(C[N+](=O)[O-])c1ccccc1 (stereo unspecified)	25	-20	-4	-4	0	-1	.
CCCCCCCCCCOC(=O)Cn1c(COc2ccc(OC)cc2)[n+](C)c2ccccc21	22	563*!	-14	15	-3	-2	-2
C/C=C/C(=O)OCC(=O)Nc1nc2ccc(C)cc2s1	13	361*	9	14	-3	-2	0
NC1=NC(=O)/C(=C/c2ccc(-c3ccc(S(N)(=O)=O)cc3)o2)S1	21	20	-5	20	-4	4	.
CC(=O)Cc1nsc(Nc2cccc(C)c2)n1	9	901*	.	0	-2	-4	0
COc1ccc(OCC(=O)O/N=C(\N)Cc2ccc(Cl)cc2)cc1	1	+	4	28	-2	-1	0

Screens (PubChem)
